beta cell repl: MIN6 beta-cell proliferation induction | MIN6 cells proliferation, ATPlite luminescence, 48 h; cells starved in 0.2% serum; 100% = growth in 10% serum | proliferation, % at 10 µM | hit rate 0.29% among 330,000 | AID 2380;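 active = compounds whose signal lies at least 3.5 SD above the mean of all wells on their plate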
hiPSC survival: hiPSC single-cell survival enhancement; ATPlite luminescence; 100% = ROCK inhibitor wells, 0% = DMSO; survival enhancement, % at 20 µM; hit rate 0.044% among 360,000; in the data active = survival enhancement above about 18%;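 also: cells exposed to compounds for 16 hours before the ATP read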
NR1D1 modulator: modulates human Rev-erb alpha binding to DNA. P20393. Rev-erbα–FITC-DNA binding, fluorescence polarization, 90 min. activity, % at 10 µM. hit rate 0.79% among 370,000;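 active = activity above about 14%, limit read from the data; passing the limit was not always enough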
Target sequence (P20393 whole entry, looked up): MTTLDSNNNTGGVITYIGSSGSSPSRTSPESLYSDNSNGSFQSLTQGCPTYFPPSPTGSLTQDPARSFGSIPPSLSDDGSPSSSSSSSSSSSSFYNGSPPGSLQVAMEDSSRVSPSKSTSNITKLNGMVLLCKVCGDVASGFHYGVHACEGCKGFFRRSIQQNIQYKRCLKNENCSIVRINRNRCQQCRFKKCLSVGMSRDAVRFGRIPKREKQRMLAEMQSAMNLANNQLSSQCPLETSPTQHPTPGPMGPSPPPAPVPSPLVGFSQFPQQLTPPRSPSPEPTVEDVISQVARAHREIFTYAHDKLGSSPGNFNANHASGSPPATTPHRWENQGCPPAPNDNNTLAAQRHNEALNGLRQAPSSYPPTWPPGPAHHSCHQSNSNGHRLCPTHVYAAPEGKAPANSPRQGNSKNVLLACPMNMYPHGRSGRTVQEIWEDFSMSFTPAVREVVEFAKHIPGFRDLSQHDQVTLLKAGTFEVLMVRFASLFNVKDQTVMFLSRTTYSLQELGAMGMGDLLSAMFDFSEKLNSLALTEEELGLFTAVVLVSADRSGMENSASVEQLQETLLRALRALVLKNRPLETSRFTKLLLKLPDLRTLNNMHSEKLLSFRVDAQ
PG9 Ab binder: small molecules binding HIV-1 gp120 antibody PG9. TR-FRET gp120-PG9 antibody binding. inhibition, % at 6.7 µM. hit rate 0.43% among 360,000. AID 624416; in the data active = inhibition above about 8.5%
T cruzi inh: T. cruzi replication inhibition | T. cruzi beta-gal in NIH3T3, luminescence, 90 h | inhibition, % (test concentration not listed) | hit rate 1.4% among 300,000;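 active = mean inhibition across valid replicates above about 55%, limit read from the data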;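 also: signal also drops with host cell toxicity which is not excluded here; higher percent means less beta-gal luminescence so fewer parasites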
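compound dosing = single 50 nL compound addition per well in DMSO | material = NIH/3T3 host cells with β-galactosidase reporter T. cruzi | input = 5,000 host fibroblasts per well | timing = ≥90 h infection period, 3 h prior cell attachment | read-out basis = percent inhibition of parasite-derived β-gal signal | detection = GalScreen β-gal luminescence, detergent lysis, 60 min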
H9c2 TAG inh: triacylglycerol accumulation inhibition. hit rate 0.66% among 230,000. inhibition, % at 12.5 µM. H9c2 cells, Nile Red lipid (TAG) fluorescence; cells loaded with 200 µM oleic acid. AID 651582;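 active = pattern-corrected inhibition of lipid staining of at least 50% with the nuclear-stain viability signal not falling by more than 50%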
NR1D1 mod conf: Rev-erb alpha (human) modulation, hit confirmation; shares compounds with NR1D1 modulator; hit rate 61% among 3,000; activation, % at 25 µM; Rev-erb alpha FITC-DNA binding, fluorescence polarization, 90 min; AID 1259319;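 active = activation at or above a set limit, or at least 3 SD above the negative control mean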
RORg DNA counter: RORgamma DNA-binding activity, dose-response counter-screen; shares compounds with NR1D1 modulator; purified RORgamma protein-FITC-DNA binding, fluorescence polarization; IC50, µM; hit rate 8% among 910;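 active = Compounds whose fitted half-maximal concentration for disrupting protein-DNA binding is below 10 micromolar; the record names Rev-erb in its text, so the target is in doubt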
Of the large screens only hits and unclear results are named; the others gave an inactive call (follow-up assays come after a bar, where shown). Sampled rows, rich in hits. Any-hit rate of the full collection: about 2.9%.

COc1ccc(NC(=O)c2sc3ncn(CC(=O)N4CCN(c5ccccn5)CC4)c(=O)c3c2C)c(OC)c1	NR1D1 modulator 48 (no result: H9c2 TAG inh) | NR1D1 mod conf inactive
CCOc1ccccc1NC(=O)CCSc1nc2n[nH]c(C)c2c(=N)n1-c1ccccc1Cl	NR1D1 modulator 34.7, PG9 Ab binder 41.1 (no result: H9c2 TAG inh) | NR1D1 mod conf inactive
CC1CCN(CCCNC(=O)c2ccc3c(=O)n(CCc4ccccc4)c(=O)[nH]c3c2)CC1	none
COc1ccc(C(C(=O)NC2CCCC2)N(C(=O)c2snc(-c3ccc(F)cc3)c2N)c2cccc(F)c2)cc1 (stereo unspecified)	none (no result: H9c2 TAG inh)
CCOC(=O)/C(C#N)=C/c1cc(C)n(-c2ccccc2)c1C	none
O=C(Cn1cc(C(F)(F)F)cc(Cl)c1=O)NCc1ccc(Cl)cc1Cl	NR1D1 modulator 39 (no result: H9c2 TAG inh) | NR1D1 mod conf 56 | RORg DNA counter inactive
O=C(NCCOc1ccccc1)c1n[nH]c(=O)c2ccccc12	none (no result: H9c2 TAG inh)
CC1=Nc2ccccc2/C1=C/c1sc(=S)n(-c2cccc(C(=O)O)c2)c1O	NR1D1 modulator 47.9 (no result: beta cell repl) | NR1D1 mod conf 51.9 | RORg DNA counter inactive
O=C(Nc1ccccc1Cc1ccccc1)c1ccccc1F	none (no result: H9c2 TAG inh)
CCCC(C(=O)NC1CCCC1)N(Cc1ccc(F)cc1)C(=O)c1snc(C(N)=O)c1N (stereo unspecified)	none (no result: H9c2 TAG inh)
CC(=O)N(C(C)=O)N1C(=O)c2cccc3c(N4CCOCC4)ccc(c23)C1=O	NR1D1 modulator 17 | NR1D1 mod conf inactive
COc1ccccc1NS(=O)(=O)c1cc(NC(=O)c2cccs2)ccc1N1CCCC1	none (no result: H9c2 TAG inh)
O=C(COC(=O)c1ccccc1O)NCC1COc2ccccc2O1 (stereo unspecified)	none (no result: T cruzi inh)
OCCC#Cc1ccc(CN2CCN(CCc3ccccc3)C(CCO)C2)cc1 (stereo unspecified)	none (no result: H9c2 TAG inh)
COc1ccc(-c2ccc(-c3noc(C)n3)c(OC)n2)cc1	NR1D1 modulator 27 (no result: H9c2 TAG inh) | NR1D1 mod conf inactive
CCn1c2ccccc2n2c(=O)c(=O)n(CC(=O)Nc3ccc(C(C)C)cc3)nc12	NR1D1 modulator 31 (no result: H9c2 TAG inh) | NR1D1 mod conf inactive
c1ccc(Nc2nc(-c3ccccn3)cs2)cc1	none
CC(=O)c1ccc(N2CCN(C(=O)CCCn3c(=S)[nH]c4cc5c(cc4c3=O)OCO5)CC2)cc1	NR1D1 modulator 25 (no result: T cruzi inh) | NR1D1 mod conf inactive
C/C(=N/NC(=O)C(=O)N/N=C(/C)c1ccccc1)c1ccccc1	none (no result: hiPSC survival, H9c2 TAG inh)
COc1ccccc1NC(=O)c1sc2ncn(Cc3ccc(C)cc3)c(=O)c2c1C	NR1D1 modulator 46 (no result: H9c2 TAG inh) | NR1D1 mod conf inactive
Cc1ccc(N=Cc2c(O)c3ccccc3oc2=O)c(C)c1	NR1D1 modulator 46 (no result: H9c2 TAG inh) | NR1D1 mod conf 25
COc1ccccc1Oc1ccc2c(c1)C(=O)N(c1ccc(C)cc1)C2=O	NR1D1 modulator 28 | NR1D1 mod conf 31
CCN(C[C@H]1N[C@@](Cc2ccccc2)(C(=O)OC)[C@H]2C(=O)N(C)C(=O)[C@@H]12)C(=O)Nc1ccc(Cl)cc1	none (no result: T cruzi inh)
CCOc1cccc2sc(=NC(=O)c3ccc(S(=O)(=O)N4CCOCC4)cc3)n(C)c12	NR1D1 modulator 30.2 (no result: H9c2 TAG inh) | NR1D1 mod conf inactive
CCCn1c(NC(=O)c2ccc(Br)cc2)nc2ccccc21	NR1D1 modulator 32 (no result: H9c2 TAG inh) | NR1D1 mod conf 22
COc1ccc(C)c2sc(=NC(=O)C(C)C)n(C)c12	NR1D1 modulator 158.4 | NR1D1 mod conf 10.7
CC1CCCC(C)N1C(=O)COC(=O)c1cc(-c2cccs2)nn1-c1ccccc1 (stereo unspecified)	none
Cc1ccc(C)c(Nc2nc3c(S(=O)(=O)c4ccccc4)nnn3c3ccccc23)c1	NR1D1 modulator 63 (no result: H9c2 TAG inh) | NR1D1 mod conf 33 | RORg DNA counter inactive
Cc1ccc(C(=O)NN2C(=O)C3C4c5ccccc5C(c5ccccc54)C3C2=O)cc1 (stereo unspecified)	none (no result: H9c2 TAG inh)
